In the M2OR odorant receptor database:

Experiments:
Details in all cases: stereoisomer not certain
[1] = molecular target: T1, UniProt Q8VGC6
T1 sequence (whole entry): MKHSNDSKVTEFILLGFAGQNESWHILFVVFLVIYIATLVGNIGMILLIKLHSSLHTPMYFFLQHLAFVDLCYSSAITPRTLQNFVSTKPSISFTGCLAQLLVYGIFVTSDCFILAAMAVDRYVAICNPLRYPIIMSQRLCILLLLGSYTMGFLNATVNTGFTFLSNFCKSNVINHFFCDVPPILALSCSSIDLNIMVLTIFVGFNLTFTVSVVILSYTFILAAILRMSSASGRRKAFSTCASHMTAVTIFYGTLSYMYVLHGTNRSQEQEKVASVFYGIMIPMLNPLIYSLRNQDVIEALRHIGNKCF
In short: (§1)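 Each entry records the cell line, G-protein, co-transfected protein and tags used. Methods varied with the source, often transient luciferase assays in mammalian cell lines. A receptor–molecule pair is called responsive (active) if the original authors judged its signal statistically different from baseline and non-responsive (inactive) otherwise.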

[2] = molecular target: T2, UniProt Q8VGD7
T2 sequence (whole entry): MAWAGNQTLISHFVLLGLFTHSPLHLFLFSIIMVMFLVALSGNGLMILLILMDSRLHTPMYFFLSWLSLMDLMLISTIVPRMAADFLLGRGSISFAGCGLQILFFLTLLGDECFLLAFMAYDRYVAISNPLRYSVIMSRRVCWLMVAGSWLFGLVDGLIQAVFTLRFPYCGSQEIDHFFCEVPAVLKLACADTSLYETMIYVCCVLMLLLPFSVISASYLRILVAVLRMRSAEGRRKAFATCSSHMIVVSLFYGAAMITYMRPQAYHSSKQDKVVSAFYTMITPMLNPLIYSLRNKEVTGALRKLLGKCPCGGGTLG
In short: as §1

[3] = molecular target: T3, UniProt Q8VGH1
T3 sequence (whole entry): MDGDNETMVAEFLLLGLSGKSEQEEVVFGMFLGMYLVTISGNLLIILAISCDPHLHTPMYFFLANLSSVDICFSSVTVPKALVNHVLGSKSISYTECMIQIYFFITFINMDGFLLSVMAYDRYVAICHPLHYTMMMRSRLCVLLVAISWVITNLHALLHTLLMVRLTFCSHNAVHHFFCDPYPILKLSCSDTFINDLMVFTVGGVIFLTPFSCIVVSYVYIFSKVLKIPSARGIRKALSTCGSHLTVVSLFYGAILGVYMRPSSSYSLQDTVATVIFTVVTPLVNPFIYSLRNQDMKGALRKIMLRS
In short: as §1

[4] = molecular target: T4, UniProt Q8VGJ1
T4 sequence (whole entry): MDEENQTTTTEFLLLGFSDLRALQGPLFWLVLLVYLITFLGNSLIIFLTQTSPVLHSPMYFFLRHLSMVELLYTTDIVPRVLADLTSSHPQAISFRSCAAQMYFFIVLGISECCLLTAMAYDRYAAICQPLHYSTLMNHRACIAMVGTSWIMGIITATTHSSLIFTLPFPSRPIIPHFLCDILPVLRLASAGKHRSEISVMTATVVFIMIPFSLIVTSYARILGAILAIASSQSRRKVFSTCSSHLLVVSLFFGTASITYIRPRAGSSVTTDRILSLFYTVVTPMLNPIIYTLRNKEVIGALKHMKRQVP
In short: as §1

[5] = molecular target: T5, UniProt Q8VGJ3
T5 sequence (whole entry): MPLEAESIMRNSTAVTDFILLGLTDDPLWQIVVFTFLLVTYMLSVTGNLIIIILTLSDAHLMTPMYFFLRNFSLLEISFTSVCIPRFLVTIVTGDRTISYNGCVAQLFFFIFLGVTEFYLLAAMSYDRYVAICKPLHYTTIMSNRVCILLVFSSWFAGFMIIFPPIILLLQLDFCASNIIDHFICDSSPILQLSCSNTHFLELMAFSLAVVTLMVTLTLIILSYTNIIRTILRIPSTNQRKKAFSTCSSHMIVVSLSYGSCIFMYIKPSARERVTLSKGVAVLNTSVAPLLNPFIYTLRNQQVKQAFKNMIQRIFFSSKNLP
In short: as §1

[6] = molecular target: T6, UniProt Q8VGJ5
T6 sequence (whole entry): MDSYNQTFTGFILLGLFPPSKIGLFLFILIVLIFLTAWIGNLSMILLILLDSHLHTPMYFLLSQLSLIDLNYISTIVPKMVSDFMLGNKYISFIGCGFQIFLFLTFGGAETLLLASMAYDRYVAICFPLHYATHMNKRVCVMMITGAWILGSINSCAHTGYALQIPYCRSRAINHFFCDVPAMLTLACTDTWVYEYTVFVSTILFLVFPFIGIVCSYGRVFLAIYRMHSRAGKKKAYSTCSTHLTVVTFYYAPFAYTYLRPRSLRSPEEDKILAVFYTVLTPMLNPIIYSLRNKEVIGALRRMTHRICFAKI
In short: as §1

[7] = molecular target: T7, UniProt Q8VGL0
T7 sequence (whole entry): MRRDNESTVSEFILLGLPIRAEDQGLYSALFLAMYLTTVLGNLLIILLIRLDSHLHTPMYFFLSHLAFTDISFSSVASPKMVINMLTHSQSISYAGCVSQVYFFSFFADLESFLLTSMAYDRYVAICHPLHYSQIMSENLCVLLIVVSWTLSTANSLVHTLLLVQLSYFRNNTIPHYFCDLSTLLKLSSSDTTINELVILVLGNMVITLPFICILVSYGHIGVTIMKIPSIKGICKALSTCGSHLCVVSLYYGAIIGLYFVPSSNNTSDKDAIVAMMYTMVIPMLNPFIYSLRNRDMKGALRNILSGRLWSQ
In short: as §1

[8] = molecular target: T8, UniProt Q8VGL7
T8 sequence (whole entry): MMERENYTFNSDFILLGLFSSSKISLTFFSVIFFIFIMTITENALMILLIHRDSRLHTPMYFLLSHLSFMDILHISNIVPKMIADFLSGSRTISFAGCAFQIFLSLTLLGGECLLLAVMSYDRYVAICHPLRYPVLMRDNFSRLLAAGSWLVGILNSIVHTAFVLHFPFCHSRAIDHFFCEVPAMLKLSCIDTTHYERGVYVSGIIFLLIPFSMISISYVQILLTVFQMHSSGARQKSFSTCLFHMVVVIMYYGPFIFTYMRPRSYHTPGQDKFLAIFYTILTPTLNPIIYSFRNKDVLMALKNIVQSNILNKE
In short: as §1

[9] = molecular target: T9, UniProt Q8VGM2
T9 sequence (whole entry): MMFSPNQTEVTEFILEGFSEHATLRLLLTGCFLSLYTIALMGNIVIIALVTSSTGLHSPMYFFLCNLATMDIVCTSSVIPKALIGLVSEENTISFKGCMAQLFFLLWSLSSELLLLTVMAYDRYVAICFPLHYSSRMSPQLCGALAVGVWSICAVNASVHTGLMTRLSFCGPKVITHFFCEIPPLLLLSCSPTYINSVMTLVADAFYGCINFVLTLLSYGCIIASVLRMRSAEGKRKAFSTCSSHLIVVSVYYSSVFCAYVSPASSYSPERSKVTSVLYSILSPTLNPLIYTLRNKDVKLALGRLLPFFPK
In short: as §1

[10] = molecular target: T10, UniProt Q8VGP6
T10 sequence (whole entry): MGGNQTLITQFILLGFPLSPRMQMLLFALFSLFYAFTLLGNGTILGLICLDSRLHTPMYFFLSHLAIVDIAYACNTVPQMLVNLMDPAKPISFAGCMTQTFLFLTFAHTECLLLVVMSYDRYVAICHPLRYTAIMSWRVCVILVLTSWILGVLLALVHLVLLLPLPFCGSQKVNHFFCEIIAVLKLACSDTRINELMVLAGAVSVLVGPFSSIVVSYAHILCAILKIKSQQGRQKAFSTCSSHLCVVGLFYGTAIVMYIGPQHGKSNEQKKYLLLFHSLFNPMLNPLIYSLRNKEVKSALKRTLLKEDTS
In short: as §1

[11] = molecular target: T11, UniProt Q8VGQ3
T11 sequence (whole entry): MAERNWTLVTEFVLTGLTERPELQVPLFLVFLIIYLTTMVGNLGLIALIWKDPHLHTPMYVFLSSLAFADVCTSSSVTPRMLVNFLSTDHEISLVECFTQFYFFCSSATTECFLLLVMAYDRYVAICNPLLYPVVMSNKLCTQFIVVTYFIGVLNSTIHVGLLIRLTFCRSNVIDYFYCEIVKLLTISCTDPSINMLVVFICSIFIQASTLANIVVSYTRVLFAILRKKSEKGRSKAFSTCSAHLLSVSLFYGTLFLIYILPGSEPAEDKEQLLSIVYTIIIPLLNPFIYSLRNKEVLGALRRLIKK
In short: as §1

[12] = molecular target: T12, UniProt Q8VGT4
T12 sequence (whole entry): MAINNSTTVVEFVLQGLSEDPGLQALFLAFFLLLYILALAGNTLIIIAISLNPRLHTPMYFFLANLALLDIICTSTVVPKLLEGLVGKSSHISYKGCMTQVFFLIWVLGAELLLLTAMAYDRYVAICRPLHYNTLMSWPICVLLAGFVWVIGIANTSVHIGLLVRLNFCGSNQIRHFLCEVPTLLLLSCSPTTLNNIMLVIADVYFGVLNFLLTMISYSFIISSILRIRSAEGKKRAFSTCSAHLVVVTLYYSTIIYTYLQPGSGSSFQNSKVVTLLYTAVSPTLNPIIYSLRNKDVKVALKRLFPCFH
In short: as §1

[13] = molecular target: T13, UniProt Q8VGU3
T13 sequence (whole entry): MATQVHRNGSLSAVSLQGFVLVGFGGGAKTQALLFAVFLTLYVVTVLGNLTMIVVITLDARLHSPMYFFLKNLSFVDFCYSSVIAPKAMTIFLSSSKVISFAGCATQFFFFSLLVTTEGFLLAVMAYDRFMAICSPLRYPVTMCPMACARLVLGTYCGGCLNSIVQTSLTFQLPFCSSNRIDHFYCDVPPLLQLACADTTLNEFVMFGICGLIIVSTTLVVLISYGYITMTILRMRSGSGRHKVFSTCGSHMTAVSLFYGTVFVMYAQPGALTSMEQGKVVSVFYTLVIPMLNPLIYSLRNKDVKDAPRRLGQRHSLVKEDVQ
In short: as §1

[14] = molecular target: T14, UniProt Q8VGV1
T14 sequence (whole entry): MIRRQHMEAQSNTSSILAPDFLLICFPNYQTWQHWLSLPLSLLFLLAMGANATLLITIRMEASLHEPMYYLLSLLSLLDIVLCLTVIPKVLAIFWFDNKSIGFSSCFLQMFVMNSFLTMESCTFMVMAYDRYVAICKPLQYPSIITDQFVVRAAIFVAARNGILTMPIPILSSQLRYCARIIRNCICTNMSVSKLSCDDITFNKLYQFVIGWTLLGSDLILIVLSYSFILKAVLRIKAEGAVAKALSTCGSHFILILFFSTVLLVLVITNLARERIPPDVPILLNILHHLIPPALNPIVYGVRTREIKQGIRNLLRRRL
In short: as §1

[15] = molecular target: T15, UniProt Q8VGV7
T15 sequence (whole entry): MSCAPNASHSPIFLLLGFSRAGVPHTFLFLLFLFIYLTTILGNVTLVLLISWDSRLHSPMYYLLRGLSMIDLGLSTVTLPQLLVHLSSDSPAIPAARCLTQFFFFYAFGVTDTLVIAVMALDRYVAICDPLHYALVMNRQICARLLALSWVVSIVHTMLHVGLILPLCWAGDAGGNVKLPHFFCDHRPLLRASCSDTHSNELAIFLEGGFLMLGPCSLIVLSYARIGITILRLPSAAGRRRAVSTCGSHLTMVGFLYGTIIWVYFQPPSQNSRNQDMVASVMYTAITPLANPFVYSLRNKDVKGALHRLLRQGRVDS
In short: as §1

[16] = molecular target: T16, UniProt Q8VGW5
T16 sequence (whole entry): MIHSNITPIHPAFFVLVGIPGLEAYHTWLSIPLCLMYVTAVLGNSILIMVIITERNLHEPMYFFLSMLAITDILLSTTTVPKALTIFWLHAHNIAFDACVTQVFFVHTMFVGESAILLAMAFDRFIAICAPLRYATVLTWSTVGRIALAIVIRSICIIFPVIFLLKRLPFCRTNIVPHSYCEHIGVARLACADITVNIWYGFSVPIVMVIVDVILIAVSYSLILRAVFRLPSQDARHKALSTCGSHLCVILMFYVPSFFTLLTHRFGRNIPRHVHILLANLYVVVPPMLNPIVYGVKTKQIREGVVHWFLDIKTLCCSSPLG
In short: as §1

[17] = molecular target: T17, UniProt Q8VGX3
T17 sequence (whole entry): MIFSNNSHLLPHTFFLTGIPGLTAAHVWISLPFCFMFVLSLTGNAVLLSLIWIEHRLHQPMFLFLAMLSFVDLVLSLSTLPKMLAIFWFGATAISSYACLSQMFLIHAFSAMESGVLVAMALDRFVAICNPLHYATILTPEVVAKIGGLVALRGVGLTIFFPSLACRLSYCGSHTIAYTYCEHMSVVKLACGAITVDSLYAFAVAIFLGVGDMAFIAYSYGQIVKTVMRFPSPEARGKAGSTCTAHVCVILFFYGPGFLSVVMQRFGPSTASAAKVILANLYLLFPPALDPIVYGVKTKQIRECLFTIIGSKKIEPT
In short: as §1

[18] = molecular target: T18, UniProt Q8VGX5
T18 sequence (whole entry): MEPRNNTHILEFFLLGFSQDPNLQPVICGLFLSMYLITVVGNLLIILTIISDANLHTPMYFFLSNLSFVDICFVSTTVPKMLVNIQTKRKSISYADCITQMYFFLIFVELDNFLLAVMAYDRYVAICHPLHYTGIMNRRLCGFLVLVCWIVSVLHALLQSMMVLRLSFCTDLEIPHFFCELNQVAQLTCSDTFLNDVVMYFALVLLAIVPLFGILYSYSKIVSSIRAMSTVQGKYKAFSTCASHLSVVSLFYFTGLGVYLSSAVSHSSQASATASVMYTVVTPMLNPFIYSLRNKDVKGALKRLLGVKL
In short: as §1

Measured: odorant receptor agonist call

CCC(=O)OC
inactive: [1]

C=CCCCCCC
inactive: [1]

CCC(=O)OC(C)(C)C
inactive: [1]

CCCCCCCO
active: [1] | [6] | [10]
inactive: all other assays above
